This passage reports lysis activity results from PubChem BioAssay AID651654 (Broad Institute, 2012).

“And” between values parts separate entries of the source, which are not always exact repeats. Identical values can stand only once. In all, about 360,000 compounds went through this assay and about 740 (0.21%) were called active.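 Rule for the calls: active = mean lysis activity across replicates of at least 80%, whatever share of replicates individually reach that level; inactive = mean lysis activity below 80%.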 Many of the other results were omitted from the sample, so actives are more common in it than they were. Some structures have more than one record in an assay (separate samples or runs), and their calls can disagree.

This experiment in a line: fungicidal lysis via adenylate kinase leakage – AK release luminescence, single concentration, primary screen (AID 651654). The settings on record: C. neoformans lysis, 4 h, at 15 µM, stronger effect = higher value. In a few lines:
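Schedule: static 4 h at 37 °C with compound, 1 h detection; system: C. neoformans cells; benchmarks: Clomiphene as positive control; buffer or medium: fresh YPD medium; measure: luminescence rise reflecting yeast cell lysis; measured by: luminescent adenylate kinase detection reagent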
On to `COc1cccc(C(c2nnnn2-c2ccc3c(c2)OCCO3)N2CCC3(CC2)C(=O)NCN3c2ccccc2)c1OC` (stereo not given), for which the lysis activity was -24.5% (inactive). Regarding `C[C@H]1CN([C@@H](C)CO)C(=O)CCCn2nncc2CO[C@H]1CN(C)C(=O)Oc1ccccc1`, the lysis activity is -2.79% (inactive) and -0.658% (inactive) and 0.85% (inactive). `C[C@H]1CN([C@@H](C)CO)C(=O)CCCn2nncc2CO[C@H]1CN(C)C(=O)Oc1cccc2ccccc12`: the lysis activity was 5.65% (inactive) and 82.4% (active) and -0.095% (inactive).

Consider `C[C@H](CO)N1C[C@H](C)[C@H](CN(C)C(=O)Oc2ccc3ccccc3c2)OCc2cnnn2CCCC1=O`, for which the lysis activity was -8.92% (inactive).

In the case of `O=C(Cc1ccccc1)N1CCCCN2[C@H](C1)[C@H](c1ccc(C#CC3(O)CCCC3)cc1)[C@@H]2CO`, the lysis activity is -1.31% (inactive).
